Assay results taken from the RNAGym collection of RNA variant scans (doi:10.1126/science.aae0568).
This sample holds only a part of the variants without activity.

B1: tRNA (parent)
chain: GUUCCGUUGGCGUAAUGGUAACGCGUCUCCCUCCUAAGGAGAAGACUGCGGGUUCGAGUCCCGUACGGAACG

Variants of: B1
Experiment: yeast fitness relative to wild type (ratio to wild type); higher = fitter; tRNA-Arg(CCU), competitive growth, 37 C, YPD
In short: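 Variants of the tRNA-Arg(CCU) gene were chemically synthesised with a 3% per-site mutation rate across 69 sites and placed at the native genomic locus in Saccharomyces cerevisiae. Six parallel replicates of the pooled strains were competed in YPD at 37°C for 24 hours, and gene amplicons from the start and end populations were read by 100-nucleotide paired-end sequencing. Darwinian fitness relative to wild type was derived from changes in genotype frequencies. Genotypes required ≥ 100 starting reads, and estimates < 0.5 were set to 0.5.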

Q: For GUUUCGUUGGCGUAAUGGUAACGCGUCUCCCUCCUGAGGAGAAGACUGCGGGUUCGAGUCCCGUACGGCACG [C4U A36G A69C], which yeast fitness is on record?
A: The yeast fitness was 0.8.

Q: With GUUUCGUUGGCGUAAUGGUAACGCGUCUCCCUCCUAAGGAGUAGACUGCGGGUUCGAGUCACGUCCGGAACG [C4U A42U C61A A65C] as the variant, how does the yeast fitness read?
A: The yeast fitness was at most 0.5.

Q: For GUUUCGUUGGCGUAAUGGUAACGCGUCUCCCUCCUACGGAGAAGACUGCCGGUUCGAGUCCCGUACGGAACG [C4U A37C G50C], which yeast fitness is on record?
A: The yeast fitness was at most 0.5.

Q: With GUUUCGUUGGCGUAAUGGUAACGCGUCUCCCUCCUUAGGCGAAGACUGCGGGUUCGAGUCCCGUACGAAACG [C4U A36U A40C G68A] as the variant, how does the yeast fitness read?
A: Its yeast fitness is at most 0.5.

Q: With GUUUCGUUGGCGUAAUGGUAACGCGUCUCCCUCCUAAGGGGAAGACUGCGGGUUCGAGUGCCGUACGGAACG [C4U A40G C60G] as the variant, how does the yeast fitness read?
A: The yeast fitness was 0.544.

Q: With GUUUCGUUGGCGUAAUGGUAACGCGUCUCCCUCCUAUGGAGAAGACUGUGGGUUCGAGUCCCGUACGGAACG [C4U A37U C49U] as the variant, how does the yeast fitness read?
A: The yeast fitness was 0.563.

Q: For GUUUAGUUGGCGUAAUGGUAACGCGUCUCCCUCCUUAGCAGAAGACUGCGGGUUCGAGUCCCGUCCGGAACG [C4U C5A A36U G39C A65C], which yeast fitness is on record?
A: The yeast fitness was at most 0.5.

Q: Which yeast fitness does the source give for GUUUCGUUGGCGUAAUGGUAACGCGUCUCCCUCCUUAGGAGAAGACUGCGGGUUCGAGUCCCGUACGGAACG [C4U A36U] here?
A: The yeast fitness was 0.82.

Q: Which yeast fitness does the source give for GUUUCGUUGGCGUAAUGGUAACGCGUCUCCCUCCUGAGGAGAAGACUGCGGGUUCGAGUCCCGUACGGAACG [C4U A36G] here?
A: Its yeast fitness is 1.02.

Q: For GUUUCGUUGGCGUAAUGGUAACGCGUCUCCCUCCUAAGGAGAAGCCUGCGGGUUUGAGUCCCGUACGCAACG [C4U A45C C55U G68C], which yeast fitness is on record?
A: Its yeast fitness is at most 0.5.

Q: With GUUUCGUUGGCGUAAUGGUAACGCGUCUCCCUCCUAAGGAGAAGACUGCGGGUUCGCGUCUCGUACGGAUCG [C4U A57C C61U A70U] as the variant, how does the yeast fitness read?
A: Its yeast fitness is at most 0.5.

Q: For GUUUCGUUGGCGUAAUGGUAACGCGUCUCCCUCCUAAGGAGAAGACUGCGGGUUCGAGUCCCGUUCGGAACG [C4U A65U], which yeast fitness is on record?
A: The yeast fitness was 1.04.

Q: For GUUUCGUUGGCGUAAUGGUAACGCGUCUCCCUCCUACGGAGAAGACUCCCGGUUCGAGUCCCGUACGGAACG [C4U A37C G48C G50C], which yeast fitness is on record?
A: Its yeast fitness is at most 0.5.

Q: Which yeast fitness does the source give for GUUUCGUUGGCGUAAUGGUAACGCGUCUCCCUCCUAUGGAGAAGACUGCGGCUUCGAGUCCCGUCCGGAACG [C4U A37U G52C A65C] here?
A: The yeast fitness was at most 0.5.

Q: For GUUUAGUUGGCGAAAUGGUAACGCGUCUCCUUCUUAAGGAGAAGACUGCGGGUUCGAGUCCCGUACGGAACG [C4U C5A U13A C31U C34U], which yeast fitness is on record?
A: The yeast fitness was 0.544.

Q: Which yeast fitness does the source give for GUUUCGUUGGCGUAAUGGUAACGCGUCUCCCUCCUAAGGAGCAGGCUGUGGGUUCGAGUCCCGUAAGGAACG [C4U A42C A45G C49U C66A] here?
A: Its yeast fitness is at most 0.5.

Q: For GUUUCGUUGGCGUAAUGGUAACGCGUCUCCCUCCUAGGGAGAAGUCUGCGGGUUCGAGUCCCGUACGGAACG [C4U A37G A45U], which yeast fitness is on record?
A: Its yeast fitness is 0.707.

Q: Which yeast fitness does the source give for GUUUCGUUGGCGUAAUGGUAACGCGUCUCCCUCCUAAGGAGAUGACUGCGGGUUGGAGUCCCGUACAGAACG [C4U A43U C55G G67A] here?
A: Its yeast fitness is 0.804.

Q: Which yeast fitness does the source give for GUUUCGUUGGCGUAAUGGUAACGCGUCUCCCUCCUAAGGAGCAGACUGCGGGUUCGAGUCCCGUACGGUACG [C4U A42C A69U] here?
A: The yeast fitness was 0.633.

Q: For GUUUCGUUGGCGUAAUGGUAACGCGUCUCCCUCCUAAGGAGAAGACUGCGGGUUCGAGUCCCGUCCGGAGCG [C4U A65C A70G], which yeast fitness is on record?
A: Its yeast fitness is 0.75.

Q: With GUUUCGUUGGCGUAAUGGUAACGCGUCUCCCUCCUAAGGAGAAGACUGCGGGUUCGAGUCCCGUGUGGAACG [C4U A65G C66U] as the variant, how does the yeast fitness read?
A: The yeast fitness was 0.787.

Q: For GUUUCGUUGGCGUAAUGGUAACGCGUCUCCCUCCUAAGGGGGAGACUGCGGGUUCGCGUCCCGUAUGGAACG [C4U A40G A42G A57C C66U], which yeast fitness is on record?
A: Its yeast fitness is at most 0.5.

Q: With GUUUCGUUGGCGUAAUGGUAACGCGUCUCCCUCCUAAGGAGAAGUCUGCGGGUUCGAGUCCCGUACGGCACG [C4U A45U A69C] as the variant, how does the yeast fitness read?
A: Its yeast fitness is 0.79.

Q: Which yeast fitness does the source give for GUUUCGUUGGCGUAAUGGUAACGCGUCUCCCUCCUAAGGAGAAGUCUGCGGGUUCGAGUCCCGUACGGUACG [C4U A45U A69U] here?
A: Its yeast fitness is 0.827.

Q: For GUUUCGUUGGCGUAAUGGUAACGCGUCUCCCUCCUAAGGGGAAGACUGCGGGUUCGAGUCCUGUACGGAACG [C4U A40G C62U], which yeast fitness is on record?
A: Its yeast fitness is 0.667.

Q: Which yeast fitness does the source give for GUUUCGUUGGCGUAAUGGUAACGCGUCUCCCUCCUAAGGAGACGACUGCGGGUUCGAGUCCUGUACGGAACG [C4U A43C C62U] here?
A: Its yeast fitness is 0.965.

Q: With GUUUCGUUGGCGUAAUGGUAACGCGUCUCCCUCCUAAGGAGAAGACUGCGGGUUCGGGUCUCGUACGGAACG [C4U A57G C61U] as the variant, how does the yeast fitness read?
A: Its yeast fitness is 0.675.

Q: For GUUUCGUUGGCGUAAUGGUAACGCGUCUCCCUCCUAAGGCGAAGACUGCGGGUUCGAGUCCCGUACGGAGCG [C4U A40C A70G], which yeast fitness is on record?
A: Its yeast fitness is at most 0.5.

Q: Which yeast fitness does the source give for GUUUCGUUGGCGUAAUGGUAACGCGUCUCCCUCCUAAGGAGAAGACUGCGGGUUCGCGUCCUGUACGGAACG [C4U A57C C62U] here?
A: The yeast fitness was 0.601.

Q: Which yeast fitness does the source give for GUUUCGUUGGCGUAAUGGUAACGCGUCUCCCUCCUAAGGAGAAGUCUGCGGGUUCGAGUCCCGUACGGAACG [C4U A45U] here?
A: The yeast fitness was 0.968.

Q: Which yeast fitness does the source give for GUUUCGUUGGCGUAAUGGUAACGCGUCUCCCUCCUGAGGAGAACACUGCGGGUUCGAGUCCCGUACGGUACG [C4U A36G G44C A69U] here?
A: Its yeast fitness is 0.635.

Q: With GUUUCGUUGGCGUAAUGGUAACGCGUCUCCCUCCUAAGGUGAAGACUGCGGGUUCGAGUCCCGUAUGGAACG [C4U A40U C66U] as the variant, how does the yeast fitness read?
A: Its yeast fitness is 0.762.

Q: Which yeast fitness does the source give for GUUUCGUUGGCGUAAUGGUAACGCGUCUCCCUCCUAUGGAGAAGACUGCGGGUUCGAGUCCCGUACGGAACG [C4U A37U] here?
A: Its yeast fitness is 0.676.

Q: Which yeast fitness does the source give for GUUUCGUUGGCGUAAUGGUAACGCGUCUCCCUCCUAAGGAGAAGGCUGCGGGUUCGAGUCGCGUCCGGAUCG [C4U A45G C61G A65C A70U] here?
A: Its yeast fitness is at most 0.5.

Q: With GUUUCGUUGGCGUAAUGGUAACGCGUCUCCCUCCUAAGGAGCAGACUGCGCGUUCGAGUCCCGUGCGGAACG [C4U A42C G51C A65G] as the variant, how does the yeast fitness read?
A: The yeast fitness was 0.508.

Q: For GUUUCGUUGGCGUAAUGGUAACGCGUCUCCCUCCUAAGGAGCAGACUGCGGGUUCGAGUCCCCUACGGAACG [C4U A42C G63C], which yeast fitness is on record?
A: The yeast fitness was 0.522.

Q: Which yeast fitness does the source give for GUUUCGUUGGCGUAAUGGUAACGCGUCUCCCUCCUAAGGAGACGACUGCGGGUUCGAGUCCCGUACAGAACG [C4U A43C G67A] here?
A: The yeast fitness was 0.733.
